Measurements: ChEMBL document CHEMBL4689842, “EUbOPEN Chemogenomics Library wave 1” (2021)

System: U2OS
Assay: Multiplex assay against U2OS
Type: toxicity, cell-based
Conditions: human
In short: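 Values for tubulin, mitochondrial-mass and membrane-permeability phenotypes are per cents of cells with healthy nuclei. These cells were identified by CellPathfinder machine-learning gating of live cells that had been stained at seeding with Hoechst33342, BioTracker Green Microtubule Cytoskeleton Dye, MitoTracker Red and Annexin V Alexa Fluor 680 and imaged on a CQ1 microscope at 37°C and 5% CO2 after compound addition. The gating first set Hoechst high-intensity objects apart from normal cells, then split normal cells into healthy, pyknosed or fragmented nuclei, and pyknosed cells into mitotic or apoptotic.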

[1] = 12 h, 1 µM, compound concentration 1 uM, replicate 1
[2] = 12 h, 1 µM, compound concentration 1 uM, replicate 2
[3] = 12 h, 10 µM, compound concentration 10 uM, replicate 1
[4] = 12 h, 10 µM, compound concentration 10 uM, replicate 2
[5] = 24 h, 1 µM, compound concentration 1 uM, replicate 1
[6] = 24 h, 1 µM, compound concentration 1 uM, replicate 2
[7] = 24 h, 10 µM, compound concentration 10 uM, replicate 1
[8] = 24 h, 10 µM, compound concentration 10 uM, replicate 2
[9] = 48 h, 1 µM, compound concentration 1 uM, replicate 1
[10] = 48 h, 1 µM, compound concentration 1 uM, replicate 2
[11] = 48 h, 10 µM, compound concentration 10 uM, replicate 1
[12] = 48 h, 10 µM, compound concentration 10 uM, replicate 2

SMILES: Cc1c(-c2ccc(O)cc2)n(Cc2ccc(OCCN3CCCCCC3)cc2)c2ccc(O)cc12 [BAZEDOXIFENE]
- Population Apoptotic (%) [1]: 58%
- Population Fragmented Nuclei (%) [1]: 22%
- Population Healthy Nuclei (%) [1]: 67%
- Population Hoechst High Intensity Objects (%) [1]: 15%
- Population Membrane Permeable-Phenotype (%) [1]: 3%
- Population Mitochondria Different-Phenotype (%) [1]: 13%
- Population Mitotic Cells (%) [1]: 41%
- Population Normal (%) [1]: 84%
- Population Pyknosed Nuclei (%) [1]: 9%
- Population Tubulin-Different-Phenotype (%) [1]: 20%
- Total Cell Count [1]: 144
- Population Apoptotic (%) [2]: 0%
- Population Fragmented Nuclei (%) [2]: 13%
- Population Healthy Nuclei (%) [2]: 81%
- Population Hoechst High Intensity Objects (%) [2]: 10%
- Population Membrane Permeable-Phenotype (%) [2]: 5%
- Population Mitochondria Different-Phenotype (%) [2]: 20%
- Population Mitotic Cells (%) [2]: 100%
- Population Normal (%) [2]: 89%
- Population Pyknosed Nuclei (%) [2]: 4%
- Population Tubulin-Different-Phenotype (%) [2]: 17%
- Total Cell Count [2]: 48
- Population Apoptotic (%) [3]: 41%
- Population Fragmented Nuclei (%) [3]: 24%
- Population Healthy Nuclei (%) [3]: 43%
- Population Hoechst High Intensity Objects (%) [3]: 4%
- Population Membrane Permeable-Phenotype (%) [3]: 23%
- Population Mitochondria Different-Phenotype (%) [3]: 97%
- Population Mitotic Cells (%) [3]: 58%
- Population Normal (%) [3]: 95%
- Population Pyknosed Nuclei (%) [3]: 32%
- Population Tubulin-Different-Phenotype (%) [3]: 98%
- Total Cell Count [3]: 190
- Population Apoptotic (%) [4]: 60%
- Population Fragmented Nuclei (%) [4]: 7%
- Population Healthy Nuclei (%) [4]: 56%
- Population Hoechst High Intensity Objects (%) [4]: 2%
- Population Membrane Permeable-Phenotype (%) [4]: 26%
- Population Mitochondria Different-Phenotype (%) [4]: 100%
- Population Mitotic Cells (%) [4]: 40%
- Population Normal (%) [4]: 97%
- Population Pyknosed Nuclei (%) [4]: 36%
- Population Tubulin-Different-Phenotype (%) [4]: 100%
- Total Cell Count [4]: 42
- Population Apoptotic (%) [5]: 24%
- Population Fragmented Nuclei (%) [5]: 15%
- Population Healthy Nuclei (%) [5]: 66%
- Population Hoechst High Intensity Objects (%) [5]: 11%
- Population Membrane Permeable-Phenotype (%) [5]: 3%
- Population Mitochondria Different-Phenotype (%) [5]: 9%
- Population Mitotic Cells (%) [5]: 76%
- Population Normal (%) [5]: 88%
- Population Pyknosed Nuclei (%) [5]: 17%
- Population Tubulin-Different-Phenotype (%) [5]: 11%
- Total Cell Count [5]: 157
- Population Apoptotic (%) [6]: 11%
- Population Fragmented Nuclei (%) [6]: 8%
- Population Healthy Nuclei (%) [6]: 75%
- Population Hoechst High Intensity Objects (%) [6]: 3%
- Population Membrane Permeable-Phenotype (%) [6]: 2%
- Population Mitochondria Different-Phenotype (%) [6]: 6%
- Population Mitotic Cells (%) [6]: 88%
- Population Normal (%) [6]: 96%
- Population Pyknosed Nuclei (%) [6]: 15%
- Population Tubulin-Different-Phenotype (%) [6]: 15%
- Total Cell Count [6]: 60
- Population Apoptotic (%) [7]: 73%
- Population Fragmented Nuclei (%) [7]: 32%
- Population Healthy Nuclei (%) [7]: 26%
- Population Hoechst High Intensity Objects (%) [7]: 4%
- Population Membrane Permeable-Phenotype (%) [7]: 50%
- Population Mitochondria Different-Phenotype (%) [7]: 100%
- Population Mitotic Cells (%) [7]: 26%
- Population Normal (%) [7]: 95%
- Population Pyknosed Nuclei (%) [7]: 40%
- Population Tubulin-Different-Phenotype (%) [7]: 98%
- Total Cell Count [7]: 213
- Population Apoptotic (%) [8]: 68%
- Population Fragmented Nuclei (%) [8]: 22%
- Population Healthy Nuclei (%) [8]: 30%
- Population Hoechst High Intensity Objects (%) [8]: 20%
- Population Membrane Permeable-Phenotype (%) [8]: 75%
- Population Mitotic Cells (%) [8]: 31%
- Population Normal (%) [8]: 80%
- Population Pyknosed Nuclei (%) [8]: 47%
- Population Tubulin-Different-Phenotype (%) [8]: 100%
- Total Cell Count [8]: 50
- Population Apoptotic (%) [9]: 53%
- Population Fragmented Nuclei (%) [9]: 11%
- Population Healthy Nuclei (%) [9]: 80%
- Population Hoechst High Intensity Objects (%) [9]: 7%
- Population Membrane Permeable-Phenotype (%) [9]: 2%
- Population Mitochondria Different-Phenotype (%) [9]: 13%
- Population Mitotic Cells (%) [9]: 46%
- Population Normal (%) [9]: 92%
- Population Pyknosed Nuclei (%) [9]: 8%
- Population Tubulin-Different-Phenotype (%) [9]: 8%
- Total Cell Count [9]: 197
- Population Apoptotic (%) [10]: 36%
- Population Fragmented Nuclei (%) [10]: 14%
- Population Healthy Nuclei (%) [10]: 75%
- Population Hoechst High Intensity Objects (%) [10]: 3%
- Population Membrane Permeable-Phenotype (%) [10]: 8%
- Population Mitochondria Different-Phenotype (%) [10]: 16%
- Population Mitotic Cells (%) [10]: 63%
- Population Normal (%) [10]: 96%
- Population Pyknosed Nuclei (%) [10]: 11%
- Population Tubulin-Different-Phenotype (%) [10]: 22%
- Total Cell Count [10]: 104
- Population Apoptotic (%) [11]: 95%
- Population Fragmented Nuclei (%) [11]: 39%
- Population Healthy Nuclei (%) [11]: 5%
- Population Hoechst High Intensity Objects (%) [11]: 9%
- Population Membrane Permeable-Phenotype (%) [11]: 77%
- Population Mitotic Cells (%) [11]: 4%
- Population Normal (%) [11]: 90%
- Population Pyknosed Nuclei (%) [11]: 55%
- Population Tubulin-Different-Phenotype (%) [11]: 88%
- Total Cell Count [11]: 177
- Population Apoptotic (%) [12]: 100%
- Population Fragmented Nuclei (%) [12]: 13%
- Population Healthy Nuclei (%) [12]: 48%
- Population Hoechst High Intensity Objects (%) [12]: 32%
- Population Membrane Permeable-Phenotype (%) [12]: 92%
- Population Mitochondria Different-Phenotype (%) [12]: 100%
- Population Mitotic Cells (%) [12]: 0%
- Population Normal (%) [12]: 67%
- Population Pyknosed Nuclei (%) [12]: 37%
- Population Tubulin-Different-Phenotype (%) [12]: 100%
- Total Cell Count [12]: 43
